Activity calls are given as the source filed them. No cut-off for these calls is given here.
Tests used:
[1] = target: T1, Bile acid receptor (Homo sapiens) (UniProt Q96RI1); assay: Agonist activity at GST-tagged FXR-LBD (unknown origin) assessed as biotinylated SRC-1 recruitment at 10 uM after 30 mins by Alpha Screen assay
T1 sequence (whole entry): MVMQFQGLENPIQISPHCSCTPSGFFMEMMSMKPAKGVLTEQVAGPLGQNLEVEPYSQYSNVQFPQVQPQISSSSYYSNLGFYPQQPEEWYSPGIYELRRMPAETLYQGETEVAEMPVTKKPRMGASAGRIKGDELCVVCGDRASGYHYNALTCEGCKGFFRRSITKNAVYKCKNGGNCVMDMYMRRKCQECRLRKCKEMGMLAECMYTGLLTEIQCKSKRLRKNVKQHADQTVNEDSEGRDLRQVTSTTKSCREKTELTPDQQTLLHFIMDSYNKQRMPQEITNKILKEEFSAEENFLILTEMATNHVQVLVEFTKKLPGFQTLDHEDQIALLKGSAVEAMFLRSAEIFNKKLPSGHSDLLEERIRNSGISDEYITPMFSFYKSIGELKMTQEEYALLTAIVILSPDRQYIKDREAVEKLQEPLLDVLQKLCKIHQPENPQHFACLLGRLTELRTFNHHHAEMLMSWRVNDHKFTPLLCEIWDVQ

[2] = target: T2, G-protein coupled bile acid receptor 1 (Homo sapiens) (UniProt Q8TDU6); assay: Transactivation of human GPBAR1 receptor expressed in HEK293T cells at 10 to 50 uM after 18 hrs by cAMP response element driven renilla-luciferase dual reporter gene assay; assay type: functional, cell-based; settings: HEK-293T
T2 sequence (whole entry): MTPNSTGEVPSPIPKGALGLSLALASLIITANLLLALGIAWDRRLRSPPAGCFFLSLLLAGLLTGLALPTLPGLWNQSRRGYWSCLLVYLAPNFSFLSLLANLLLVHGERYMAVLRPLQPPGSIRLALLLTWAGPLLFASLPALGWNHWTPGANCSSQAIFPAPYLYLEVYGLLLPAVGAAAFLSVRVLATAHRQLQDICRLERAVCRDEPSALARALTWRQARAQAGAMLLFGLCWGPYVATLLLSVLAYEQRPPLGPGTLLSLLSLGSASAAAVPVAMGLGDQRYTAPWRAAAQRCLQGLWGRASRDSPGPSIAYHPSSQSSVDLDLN

[3] = target: T2, G-protein coupled bile acid receptor 1 (Homo sapiens); assay: Transactivation of human GPBAR1 receptor expressed in HEK293T cells assessed as maximum receptor activation at 10 uM after 18 hrs by cAMP response element driven renilla-luciferase dual reporter gene assay relative to TLCA; assay type: functional, cell-based; settings: HEK-293T
Procedure, shortened: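 HEK-293T cells transfected with GPBAR1 and a CRE-driven luciferase reporter, exposed to compound at 10 μM. Efficacy is maximal CRE transactivation as percent of that caused by TLCA (10 μM). One experiment, triplicate.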

[4] = target: T1, Bile acid receptor (Homo sapiens); assay: Transactivation of FXR (unknown origin) expressed in HepG2 cells co-expressing pSG5RXR/pGL4.70 assessed as maximum receptor activation at 10 uM after 18 hrs by IR1 driven dual renilla-luciferase reporter gene assay relative to relative to CDCA; assay type: cell-based
Procedure, shortened: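 FXR reporter assay in HepG2 cells transfected with FXR and an IR1-driven luciferase reporter, compound at 10 μM. Efficacy is maximal IR1 transactivation relative to CDCA (10 μM). One experiment, triplicate.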

Homo sapiens = species on record: Homo sapiens; assay: Selectivity index, ratio of transactivation of human GPBAR1 receptor expressed in HEK293T cells assessed as maximum receptor activation at 10 uM to transactivation of human FXR (unknown origin) expressed in HepG2 cells co-expressing pSG5RXR/pGL4.70 assessed as maximum receptor activation at 10 uM; assay type: cell-based
Procedure, shortened: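 Ratio of percent activity at GPBAR1 (HEK-293T, CRE-luciferase, 10 μM, vs TLCA 10 μM) to percent activity at FXR (HepG2, IR1-luciferase, 10 μM, vs CDCA 10 μM). Both taken from the same triplicate experiment.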

[5] = Aqueous solubility of compound in pH 7.4 PBS/MeOH at 10 mM after 24 hrs by LC-MS analysis; assay type: physicochemical; settings: buffer, pH 7.4, 24 h, 10000 µM
[6] = target: T2, G-protein coupled bile acid receptor 1 (Homo sapiens); assay: Agonist activity at GPBAR1 receptor in human THP1 cells assessed as reduction in LPS-induced IL-1beta expression at 10 uM after 18 hrs by RT-PCR analysis; assay type: cell-based; settings: THP-1
Procedure, shortened: (§1)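 THP1 monocytic/macrophage cells primed with LPS, then coincubated with or without test agent at 10 μM; expression of cytokine genes (IL-1β, IL-6, TNF-α, IL-10) measured.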

[7] = target: T2, G-protein coupled bile acid receptor 1 (Homo sapiens); assay: Agonist activity at GPBAR1 receptor in human THP1 cells assessed as reduction in LPS-induced IL-6 expression at 10 uM after 18 hrs by RT-PCR analysis; assay type: cell-based; settings: THP-1; procedure, shortened: as §1
[8] = target: T3, G-protein coupled bile acid receptor 1 (Homo sapiens, UniProt Q8TDU6); assay: Agonist activity at human GPBAR1 receptor expressed in HEK293T cells after 18 hrs by cAMP response element driven renilla-luciferase dual reporter gene assay; assay type: functional, cell-based, HEK-293T
T3 sequence (Q8TDU6 whole entry): T2 sequence (whole entry)
Procedure, shortened: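 GPBAR1 transactivation in transfected HEK-293T cells carrying a CRE-luciferase reporter; potency expressed as EC50. Data from one experiment run in triplicate.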

[9] = target: T2, G-protein coupled bile acid receptor 1 (Homo sapiens); assay: Agonist activity at GPBAR1 receptor in human THP1 cells assessed as reduction in LPS-induced TNFalpha expression at 10 uM after 18 hrs by RT-PCR analysis; assay type: cell-based; settings: THP-1; procedure, shortened: as §1

SMILES | max activation [3] [%] | max activation [4] [%] | EC50 [8] [nM] | Activity [1] | Activity [2] | Selectivity Index (Homo sapiens) | solubility [5] | Activity [6] | Activity [7] | Activity [9]
CC[C@@]1(O)C[C@@H]2[C@H](CC[C@]3(C)[C@@H]([C@H](C)CC#N)CC[C@@H]23)[C@@]2(C)CC[C@@H](O)C[C@H]12 |  |  |  | inactive | inactive |  |  |  |  | 
C=CCCC[C@]1(O)C[C@H]2[C@@H]3CC[C@H]([C@H](C)CC#N)[C@@]3(C)CC[C@@H]2[C@@]2(C)CC[C@@H](O)C[C@@H]12 | 90.1 | 1.6 |  |  |  | 56.3 | Soluble | Active | Active | 
C=C[C@]1(O)C[C@@H]2[C@H](CC[C@]3(C)[C@@H]([C@H](C)CC#N)CC[C@@H]23)[C@@]2(C)CC[C@@H](O)C[C@H]21 | 62.5 | 2.2 |  |  |  | 28.4 |  |  |  | 
C[C@H](CC#N)[C@H]1CC[C@H]2[C@@H]3C[C@@](C)(O)[C@@H]4C[C@H](O)CC[C@]4(C)[C@H]3CC[C@]12C | 83.4 | 5.5 |  |  |  | 15.1 | Soluble | Active | Active | 
CCC[C@@]1(O)C[C@@H]2[C@H](CC[C@]3(C)[C@@H]([C@H](C)CC#N)CC[C@@H]23)[C@@]2(C)CC[C@@H](O)C[C@H]12 |  |  |  | inactive | inactive |  |  |  |  | 
C[C@H](CC#N)[C@H]1CC[C@H]2[C@@H]3C[C@](O)(Cc4ccccc4)[C@@H]4C[C@H](O)CC[C@]4(C)[C@H]3CC[C@]12C | 8.3 | 4.4 |  |  |  | 1.88 |  |  |  | 
CC[C@@]1(O)C[C@H]2[C@@H]3CC[C@H]([C@H](C)CC#N)[C@@]3(C)CC[C@@H]2[C@@]2(C)CC[C@@H](O)C[C@@H]12 | 65.9 | 6.6 |  |  |  | 9.9 | Soluble | Active | Active | Active
C=CC[C@@]1(O)C[C@@H]2[C@H](CC[C@]3(C)[C@@H]([C@H](C)CC#N)CC[C@@H]23)[C@@]2(C)CC[C@@H](O)C[C@H]12 |  |  |  | inactive | inactive |  |  |  |  | 
C[C@H](CC#N)[C@H]1CC[C@H]2[C@@H]3C[C@@](C)(O)[C@H]4C[C@H](O)CC[C@]4(C)[C@H]3CC[C@]12C |  |  |  | inactive | inactive |  |  |  |  | 
C[C@H](CC#N)[C@H]1CC[C@H]2[C@@H]3C[C@](C)(O)[C@@H]4C[C@H](O)CC[C@]4(C)[C@H]3CC[C@]12C | 95.4 | 6.4 |  |  |  | 14.9 | Soluble | Active | Active | Active

More lines, main results first:

max activation [3] [%] | max activation [4] [%] | EC50 [8] [nM] | SMILES | Activity [1] | Activity [2] | Selectivity Index (Homo sapiens) | solubility [5] | Activity [6] | Activity [7] | Activity [9]
22.2 | 4.3 |  | CC(C)[C@]1(O)C[C@@H]2[C@H](CC[C@]3(C)[C@@H]([C@H](C)CC#N)CC[C@@H]23)[C@@]2(C)CC[C@@H](O)C[C@H]21 |  |  | 5.16 |  |  |  | 
67.1 | 3.1 |  | CCC[C@]1(O)C[C@H]2[C@@H]3CC[C@H]([C@H](C)CC#N)[C@@]3(C)CC[C@@H]2[C@@]2(C)CC[C@@H](O)C[C@@H]12 |  |  | 21.6 |  |  |  | 
62.5 | 4.1 | 100 | C=CC[C@@]1(O)C[C@H]2[C@@H]3CC[C@H]([C@H](C)CC#N)[C@@]3(C)CC[C@@H]2[C@@]2(C)CC[C@@H](O)C[C@@H]12 |  |  | 15.2 |  |  |  | 
119 | 3.5 | 2650 | C[C@H](CC#N)[C@H]1CC[C@H]2[C@@H]3C[C@H](O)[C@@H]4C[C@H](O)CC[C@]4(C)[C@H]3CC[C@]12C |  |  | 33.9 |  |  |  | 
38.8 | 18.2 |  | C[C@H](CC#N)[C@H]1CC[C@H]2[C@@H]3C[C@@](O)(c4ccccc4)[C@@H]4C[C@H](O)CC[C@]4(C)[C@H]3CC[C@]12C |  |  | 2.13 |  |  |  | 

Source: ChEMBL document CHEMBL4613298, “GPBAR1 Activation by C6-Substituted Hyodeoxycholane Analogues Protect against Colitis” (ACS Med Chem Lett, 2020)
